Tests used:
[1] = AUCt in HIV-infected human plasma at 800 mg qd for 10 days administered in fasted condition on day 10 by HPLC with fluorescence detector; format: ADME, cell-free
How it was run: (§1)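 Day-10 fasted serial sampling 0–24 h after oral 800 mg once daily. Plasma from two centrifugations (390 × g, 1,090 × g, 10 min), stored −80°C; liquid-liquid extraction with tert-butyl methyl ether; HPLC C18, phosphate buffer (25 mM, pH 3)-acetonitrile, fluorescence ex 299/em 396 nm, linear 10–5,000 ng/ml. Noncompartmental: AUCτ linear trapezoidal, Cmax/Cτ by inspection, λz from terminal log-linear regression.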

[2] = AUCt in HIV-infected human PBMC at 800 mg qd for 10 days administered in fasted condition on day 10 by LC-MS/MS analysis; format: ADME, cell-based
How it was run: (§2)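 EDTA blood kept 4°C, processed within 1 h; PBMCs isolated on Ficoll gradient, washed with 0.9% NaCl, pellet stored −80°C. LC-MS/MS, calibration 0.4–150 ng/ml lysate; cell number by DNA detection. Noncompartmental analysis; AUCτ linear trapezoidal; geometric mean (range).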

[3] = Cmax in HIV-infected human plasma at 800 mg qd for 10 days administered in fasted condition on day 10 by HPLC with fluorescence detector; format: ADME, organism-based; parameters: dose 800 mg; how it was run: as §1
[4] = Cmax in HIV-infected human PBMC at 800 mg qd for 10 days administered in fasted condition on day 10 by LC-MS/MS analysis; format: ADME, organism-based; parameters: dose 800 mg; how it was run: as §2
[5] = Drug concentration at the end of dosing interval in HIV-infected human plasma at 800 mg qd for 10 days administered in fasted condition on day 10 by HPLC with fluorescence detector; format: ADME, cell-free; conditions: read-out: Ctau; how it was run: as §1
[6] = Drug concentration at the end of dosing interval in HIV-infected human PBMC at 800 mg qd for 10 days administered in fasted condition on day 10 by LC-MS/MS analysis; format: ADME, cell-based; conditions: read-out: Ctau; how it was run: as §2
[7] = Terminal phase half life in HIV-infected human plasma at 800 mg qd for 10 days administered in fasted condition on day 10 by HPLC with fluorescence detector; format: ADME, cell-free; conditions: read-out: beta t1/2 (converted); how it was run: as §1
[8] = Terminal phase half life in HIV-infected human PBMC at 800 mg qd for 10 days administered in fasted condition on day 10 by LC-MS/MS analysis; format: ADME, cell-based; conditions: read-out: beta t1/2 (converted); how it was run: as §2
PBMC [9] = assay: Intracellular compound distribution in ratio in HIV-infected human PBMC at AUCt by LC-MS/MS analysis; format: ADME, cell-based
How it was run: (§3)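 Intracellular distribution ratio: PBMC concentration (LC-MS/MS) divided by plasma concentration (HPLC-fluorescence), computed per patient for AUCτ, Cmax and Cτ from day-10 fasted 0–24 h profiles after 800 mg once daily; reported as median (range).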

PBMC [10] = assay: Intracellular compound distribution in ratio in HIV-infected human PBMC at Cmax by LC-MS/MS analysis; format: ADME, cell-based; how it was run: as §3
PBMC [11] = assay: Intracellular compound distribution in ratio in HIV-infected human PBMC at Ctau by LC-MS/MS analysis; format: ADME, cell-based; how it was run: as §3
Homo sapiens = assay: Toxicity in HIV-infected human at 800 mg qd for 10 days administered in fasted condition on day 10; format: organism-based; conditions: in vivo, 240 h
How it was run: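 Safety assessed on days 0 and 10 by clinical evaluation and laboratory tests (blood counts, chemistry) during 800 mg once-daily oral dosing added to ongoing antiretroviral therapy.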

- AUC(0-t) at 240 h [1]: 12200 ng·h/mL
- AUC(0-t) at 240 h [2]: 909 ng·h/mL
- Cmax [3]: 2640 ng/mL
- Cmax [4]: 199 ng/mL
- concentration at 240 h [5]: 89 ng/mL
- concentration at 240 h [6]: 7 ng/mL
- half-life [7]: 16 h
- half-life [8]: 11.2 h
- Ratio (PBMC [9]): 0.07
- Ratio (PBMC [10]): 0.08
- Ratio (PBMC [11]): 0.18
Structure (SMILES): Cc1nnc(C(=O)NC(C)(C)c2nc(C(=O)NCc3ccc(F)cc3)c(O)c(=O)n2C)o1 [RALTEGRAVIR]
- Activity (Homo sapiens): Non-toxic
